This is an account of results in PMC3326416 (Journal of the American Chemical Society, 2012).

In general, IC50 refers to the midpoint of a concentration-inhibition curve.

One assay concerns serine hydrolases. Put plainly: Gel-based ABPP in situ in Neuro2A cells, off-target serine hydrolases. Format: cell-based, mouse. In outline: (§1)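 Intact Neuro-2A cells were treated with test compound at 10–0.001 µM for 2 h. Membrane and soluble proteomes were then analysed by gel-based competitive ABPP, and IC50 was derived from the gel signal. Data are mean ± SEM, n = 3/group.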

Assay [1] has as its target T1, ABHD10 (Mus musculus, UniProt Q6PE15).
T1 sequence (Q6PE15 44-297): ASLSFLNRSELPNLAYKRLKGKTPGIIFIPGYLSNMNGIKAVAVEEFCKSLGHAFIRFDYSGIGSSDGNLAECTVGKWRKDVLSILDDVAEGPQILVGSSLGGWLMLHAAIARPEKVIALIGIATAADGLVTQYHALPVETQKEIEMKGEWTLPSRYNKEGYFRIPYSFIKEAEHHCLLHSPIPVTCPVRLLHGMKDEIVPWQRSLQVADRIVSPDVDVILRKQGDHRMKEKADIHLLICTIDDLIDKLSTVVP
Put plainly: ABPP-SILAC in Neuro-2A cells, ABHD10. In kind it is cell-based.

Assay [2] deals with T1, ABHD10. Put plainly: Gel-based ABPP in situ in Neuro2A cells, ABHD10. Particulars: single treatment, 250 nM. Format: cell-based. In short, it runs like this: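 Neuro-2A cells received a single in situ treatment with test compound at 250 nM. ABHD10 activity was then followed by gel-based ABPP of cell proteomes over a period of up to 6 h after treatment.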
In assay [3] the target is T1, ABHD10. Put plainly: Competitive ABPP of Neuro2A proteomes. Format: biochemical.
Assay [4] addresses T2, PME-1 (Mus musculus, UniProt Q8BVQ5).
T2 sequence (Q8BVQ5 1-386): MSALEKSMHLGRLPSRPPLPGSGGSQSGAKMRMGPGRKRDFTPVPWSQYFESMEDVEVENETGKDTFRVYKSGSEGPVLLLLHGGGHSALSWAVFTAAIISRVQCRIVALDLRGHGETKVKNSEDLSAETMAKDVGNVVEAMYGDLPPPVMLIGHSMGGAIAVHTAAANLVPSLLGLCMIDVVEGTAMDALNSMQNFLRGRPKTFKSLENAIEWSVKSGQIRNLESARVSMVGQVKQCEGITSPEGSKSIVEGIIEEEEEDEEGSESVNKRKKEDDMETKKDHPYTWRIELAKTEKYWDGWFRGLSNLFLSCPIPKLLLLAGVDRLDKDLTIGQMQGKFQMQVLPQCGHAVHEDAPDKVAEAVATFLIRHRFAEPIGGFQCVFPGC
Put plainly: Gel-based ABPP in situ in Neuro2A cells, PME-1. In kind it is cell-based. The following applies: up to 10 µM, 2 h. In short, it runs like this:
as §1

Assay [5] has as its target T1, ABHD10. Put plainly: ABPP-SILAC in BW5147-derived mouse T-cell hybridoma cells, ABHD10. Format: cell-based. In outline: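 ABPP-SILAC in a second line, BW5147-derived mouse T-cell hybridoma cells. Cells were cultured in light or heavy amino acids and treated with DMSO or test compound. Proteomes were FP-biotin-labelled, combined 1:1, avidin-enriched and analysed by LC/LC-MS/MS. Serine hydrolase activity was quantified from heavy:light MS1 ratios of tryptic peptides.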

Assay [6] has as its system PME-1. The following applies: acylation of active-site serine nucleophile; cited from earlier work.
The target in assay [7] is T2, PME-1. Put plainly: ABPP-SILAC in Neuro-2A cells, PME-1. In kind it is cell-based. Particulars: 100 nM, 2 h. In outline: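 Neuro-2A cells were grown in isotopically light or heavy amino acids: light cells got DMSO, heavy cells got test compound at 100 nM for 2 h. Proteomes were labelled with FP-biotin, mixed 1:1, avidin-enriched and analysed by LC/LC-MS/MS on an LTQ-Velos Orbitrap. Activity is the heavy:light MS1 ion ratio of tryptic peptides, reported as mean ± SEM over all peptides quantified per hydrolase.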

Each structure is given as a SMILES string. Where “and” joins values, the source holds several entries; their conditions need not be identical. Equal entries are not always repeated. Entries after “also recorded” stand apart in the source; their conditions may differ. Bounds are passed on as bounds.

Consider `CCC1(c2ccc(C)cc2)C(=O)N(C(=O)OC(C)C)N1C(=O)OC(C)C` (centres unmarked) [ABL303], for which the “concentration at which off-targets are detected” value with serine hydrolases was at least 1 µM. The “inhibition of ABHD10 (ABPP-SILAC), in words” value against ABHD10 [1] (100 nM, 2 h) is on record as “selective inhibition”. The “loss in ABHD10 activity” value on ABHD10 [1] (100 nM, 2 h, ABPP-SILAC, ~40 serine hydrolase activities detected) is given as over 95%. For the same molecule, the “inhibition of ABHD10 at higher concentration” value at ABHD10 [1] (250 nM) was “complete and selective inhibition”. Further, the “time complete inhibition of ABHD10 was maintained” value on ABHD10 [2] is “at least 6 h”. For the same molecule, the “selectivity for ABHD10 over ABHD6, PREP, PME-1, and other serine hydrolases” value on ABHD10 [3] is reported as “at least 40 fold”. Also, on ABHD10 [3] (read-out: IC50 ABHD10, in vitro), the IC50 is ~0.03 µM and 0.03 µM. Moreover, on PME-1 [4], the “inhibition of PME-1 in situ” value is “no significant inhibition”. Moreover, at ABHD10 [5], the “inhibition of ABHD10 in second cell line” value is “complete and selective inhibition”.
Turning to `COC(=O)N1C(=O)[C@](c2ccccc2)(C2CCCC2)N1C(=O)OC` [ABL127], the “inhibition of PME-1 in cells and mice” value in the assay with PME-1 [6] was “irreversibly inhibit”. Further, the “disruption of PME-1 activity (ABPP-SILAC)” value on PME-1 [7] is “complete and selective disruption; also recorded: selective inhibition”.
